Assay results from ChEMBL document CHEMBL3784921, “Mimicking of Arginine by Functionalized N(ω)-Carbamoylated Arginine As a New Broadly Applicable Approach to Labeled Bioactive Peptides: High Affinity Angiotensin, Neuropeptide Y, Neuropeptide FF, and Neurotensin Receptor Ligands As Examples” (J Med Chem, 2016).
Blank lines part the entries; values can stand above or below the compound they belong to. *1 amine or outer side, *2 acyl side, *3 side chain or, on linkers, in order; H or OH if unused. Where a SMILES comes first, the peptide text is derived from it. [ ]: non-standard residue; d: D form. X1 = CCC(=O)NCCCCNC(=O)/N=C(\N)NCCC[C@H](N[*:1])C(=O)[*:2]

Experiments:
[1] = target: T1, Type-1 angiotensin II receptor (Homo sapiens, UniProt P30556); assay: Displacement of [3H]-Asp-{Nomega-[N-(4-propanoylaminobutyl)aminocarbonyl]}Arg-ValTyr-Ile-His-Pro-Phe-OH Tris(hydrotrifluoroacetate) from human AT1 receptor transfected in CHO cells co-expressing Galpha16-mtAEQ after 2 hrs by liquid scintillation counting; assay type: cell-based
T1 sequence (P30556 whole entry): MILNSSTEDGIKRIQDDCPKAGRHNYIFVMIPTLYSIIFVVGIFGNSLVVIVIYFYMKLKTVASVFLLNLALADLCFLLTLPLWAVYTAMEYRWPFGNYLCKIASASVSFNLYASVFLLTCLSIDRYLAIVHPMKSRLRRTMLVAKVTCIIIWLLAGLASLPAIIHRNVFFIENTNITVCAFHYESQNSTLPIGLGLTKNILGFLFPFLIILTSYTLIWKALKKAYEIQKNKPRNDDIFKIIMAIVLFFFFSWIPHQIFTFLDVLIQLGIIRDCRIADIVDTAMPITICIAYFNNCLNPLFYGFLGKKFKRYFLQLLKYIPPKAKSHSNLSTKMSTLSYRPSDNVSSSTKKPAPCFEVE

[2] = target: T1, Type-1 angiotensin II receptor; assay: Displacement of [3H]-Angiotensin 2 from human AT1 receptor transfected in CHOK1 cells preincubated for 30 mins with bovine serum albumin followed by radioligand addition by liquid scintillation counting; assay type: cell-based, CHO-K1
[3] = target: T2, Neurotensin receptor type 1 (Homo sapiens, UniProt P30989); assay: Binding affinity to human NTSR1 receptor transfected in CHO cells co-expressing Galpha16-mtAEQ after 2 hrs by liquid scintillation counting; assay type: cell-based
[4] = target: T2, Neurotensin receptor type 1; assay: biochemical
[5] = target: T2, Neurotensin receptor type 1; assay: biochemical; remark: listed apart in the source
[6] = Binding affinity to AT1 receptor natively expressed in rat mesangial cells; assay type: cell-based
[7] = target: T1, Type-1 angiotensin II receptor; assay: biochemical
[8] = Chemical stability of compound at 200 uM at pH 7 at 21 degC after 24 to 48 hrs by reversed-phase HPLC analysis; assay type: physicochemical; settings: buffer, pH 7, 200 µM
Outline: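 Peptide incubated in phosphate buffer (PBS), pH 7.0, 21 °C, for 24 or 48 h. Remaining intact peptide assessed by reversed-phase HPLC chromatograms.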

[9] = Drug degradation in CHO cells expressing human AT1 receptor at 50 uM after 2 hrs by reversed-phase HPLC analysis; assay type: ADME, cell-based, Cricetulus griseus; settings: chinese hamster, read-out: Drug degradation
Outline: (§1)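 Stability tested under binding-assay conditions for up to 6 h: AT1 ligands with CHO-hAT1 cells and NTSR1 ligands with HT-29 cells. Samples analysed by reversed-phase HPLC chromatography.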

[10] = target: T1, Type-1 angiotensin II receptor; assay: Agonist activity at human AT1 receptor transfected in CHO cells co-expressing Galpha16-mtAEQ assessed as induction of intracellular Ca2+ mobilization by bioluminescence assay; assay type: functional, cell-based
[11] = Drug degradation in CHO cells expressing human AT1 receptor at 50 uM after 6 hrs by reversed-phase HPLC analysis; assay type: ADME, cell-based, Cricetulus griseus; settings: chinese hamster, read-out: Drug degradation; outline: as §1
[12] = Drug degradation in human HT-29 cells at 50 uM after 2 hrs by reversed-phase HPLC analysis; assay type: ADME, cell-based; settings: read-out: Drug degradation; outline: as §1
[13] = target: T2, Neurotensin receptor type 1; assay: Agonist activity at NTSR1 in human HT-29 cells assessed as induction of intracellular Ca2+ mobilization by fura-2 dye-based spectrofluorimetric analysis; assay type: functional, cell-based; settings: read-out: EC50
[14] = target: T2, Neurotensin receptor type 1; assay: Displacement of [3H]-{Nomega-[N-(4-propanoylaminobutyl)aminocarbonyl]}Arg-Arg-ProTyr-Ile-Leu-OH Tris(hydrotrifluoroacetate) from NTSR1 in human HT-29 cells after 2 hrs by liquid scintillation counting; assay type: cell-based
[15] = target: T2, Neurotensin receptor type 1; assay: Displacement of [3H]-{Nomega-[N-(4-propanoylaminobutyl)aminocarbonyl]}Arg-Arg-ProTyr-Ile-Leu-OH Tris(hydrotrifluoroacetate) from human NTSR1 transfected in CHO cells co-expressing Galpha16-mtAEQ after 2 hrs by liquid scintillation counting; assay type: cell-based
[16] = target: Neurotensin receptor type 2 (Homo sapiens, UniProt O95665); assay: Displacement of [3H]NT(8 to 13 residues) from human NTSR2 expressed in HEK293 cell membranes
[17] = Drug degradation in human HT-29 cells at 50 uM after 6 hrs by reversed-phase HPLC analysis; assay type: ADME, cell-based; settings: read-out: Drug degradation; outline: as §1
[18] = target: T3, Neuropeptide FF receptor 2 (Homo sapiens, UniProt Q9Y5X5); assay: Binding affinity to human NPFF2 receptor expressed in CHO cell membranes after 1 hr by liquid scintillation spectrophotometric counting
[19] = target: T3, Neuropeptide FF receptor 2; assay: Displacement of [3H]EYE from human NPFF2 receptor expressed in CHO cell membranes after 1 hr by liquid scintillation spectrophotometric counting

T2 sequence (P30989 whole entry): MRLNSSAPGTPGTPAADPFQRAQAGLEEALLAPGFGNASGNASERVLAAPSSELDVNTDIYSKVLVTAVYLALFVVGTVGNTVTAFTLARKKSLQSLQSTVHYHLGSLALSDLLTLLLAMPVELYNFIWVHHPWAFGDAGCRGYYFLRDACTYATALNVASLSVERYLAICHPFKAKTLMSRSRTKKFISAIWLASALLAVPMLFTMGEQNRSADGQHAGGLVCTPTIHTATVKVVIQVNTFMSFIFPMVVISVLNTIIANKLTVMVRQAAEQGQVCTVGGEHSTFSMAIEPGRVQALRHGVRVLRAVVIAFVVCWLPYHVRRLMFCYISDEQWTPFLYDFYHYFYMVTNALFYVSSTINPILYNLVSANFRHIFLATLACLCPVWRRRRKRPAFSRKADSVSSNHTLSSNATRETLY
T3 sequence (Q9Y5X5 whole entry): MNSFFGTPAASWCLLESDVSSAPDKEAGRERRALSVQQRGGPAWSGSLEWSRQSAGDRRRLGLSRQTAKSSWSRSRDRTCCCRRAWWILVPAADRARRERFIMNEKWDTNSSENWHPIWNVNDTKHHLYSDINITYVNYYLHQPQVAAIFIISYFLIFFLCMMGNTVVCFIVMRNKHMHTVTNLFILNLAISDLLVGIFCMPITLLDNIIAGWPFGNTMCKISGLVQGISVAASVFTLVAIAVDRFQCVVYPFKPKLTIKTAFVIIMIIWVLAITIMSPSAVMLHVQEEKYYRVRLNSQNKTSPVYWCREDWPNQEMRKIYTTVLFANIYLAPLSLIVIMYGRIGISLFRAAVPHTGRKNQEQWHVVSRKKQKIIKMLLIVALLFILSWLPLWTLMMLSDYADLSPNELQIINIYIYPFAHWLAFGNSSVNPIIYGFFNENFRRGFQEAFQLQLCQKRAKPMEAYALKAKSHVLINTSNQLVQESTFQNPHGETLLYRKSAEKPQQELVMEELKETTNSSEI
Neurotensin receptor type 2, sequence (O95665 whole entry, the tested form may be a part): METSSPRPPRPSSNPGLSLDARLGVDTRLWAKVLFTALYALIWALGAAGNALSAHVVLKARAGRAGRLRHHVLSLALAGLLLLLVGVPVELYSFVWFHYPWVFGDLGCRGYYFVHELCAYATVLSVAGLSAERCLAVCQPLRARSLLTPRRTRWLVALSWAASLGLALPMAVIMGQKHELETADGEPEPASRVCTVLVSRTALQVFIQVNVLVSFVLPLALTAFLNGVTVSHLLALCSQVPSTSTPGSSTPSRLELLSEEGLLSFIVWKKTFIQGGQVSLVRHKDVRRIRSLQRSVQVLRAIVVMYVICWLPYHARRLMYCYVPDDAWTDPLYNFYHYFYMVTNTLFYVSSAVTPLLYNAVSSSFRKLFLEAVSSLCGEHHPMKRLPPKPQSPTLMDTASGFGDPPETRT

- IC50 [1]: 10.7 nM
- Ki [1]: 3.5 nM
- IC50 [2]: 0.69 nM
Compound: CCOc1nc2cccc(C(=O)O)c2n1Cc1ccc(-c2ccccc2-c2nnn[nH]2)cc1

Compound: O=C(O)C(F)(F)F.O=C(O)C(F)(F)F.O=C(O)C(F)(F)F.[3H]CC([3H])C(=O)NCCCCNC(=O)/N=C(\N)NCCC[C@H](N)C(=O)N[C@@H](CCCNC(=N)N)C(=O)N1CCC[C@H]1C(=O)N[C@@H](Cc1ccc(O)cc1)C(=O)N[C@H](C(=O)N[C@@H](CC(C)C)C(=O)O)[C@@H](C)CC (some centres undefined)
- Kd [3]: 0.58 nM
- Kd [4]: 0.51 nM
- Kd [5]: 0.44 nM

Compound: O=C(O)C(F)(F)F.O=C(O)C(F)(F)F.O=C(O)C(F)(F)F.[3H]CC([3H])C(=O)NCCCCNC(=O)/N=C(\N)NCCC[C@H](NC(=O)[C@@H](N)CC(=O)O)C(=O)N[C@H](C(=O)N[C@@H](Cc1ccc(O)cc1)C(=O)N[C@H](C(=O)N[C@@H](Cc1cnc[nH]1)C(=O)N1CCC[C@H]1C(=O)N[C@@H](Cc1ccccc1)C(=O)O)[C@@H](C)CC)C(C)C (some centres undefined)
- Kd [6]: 1.5 nM
- Kd [7]: 0.94 nM

Compound: CCC(=O)NCCCCNC(=O)/N=C(\N)NCCC[C@H](NC(=O)[C@@H](N)CC(=O)O)C(=O)N[C@H](C(=O)N[C@@H](Cc1ccc(O)cc1)C(=O)N[C@H](C(=O)N[C@@H](Cc1cnc[nH]1)C(=O)N1CCC[C@H]1C(=O)N[C@@H](Cc1ccccc1)C(=O)O)[C@@H](C)CC)C(C)C.O=C(O)C(F)(F)F.O=C(O)C(F)(F)F.O=C(O)C(F)(F)F (H-D[X1]VYIHPF-OH)
- Stability [8]: Stable
- metabolised at 2 h, 50 µM [9]: < 5.5%
- EC50 [10]: 1.1 nM
- IC50 [1]: 2.19 nM
- Ki [1]: 0.71 nM
- metabolised at 6 h, 50 µM [11]: < 2%

Compound: CCC(=O)NCCCCNC(=O)/N=C(\N)NCCC[C@H](N)C(=O)N[C@@H](CCCNC(=N)N)C(=O)N1CCC[C@H]1C(=O)N[C@@H](Cc1ccc(O)cc1)C(=O)N[C@H](C(=O)N[C@@H](CC(C)C)C(=O)O)[C@@H](C)CC.O=C(O)C(F)(F)F.O=C(O)C(F)(F)F.O=C(O)C(F)(F)F (H-[X1]RPYIL-OH)
- Stability [8]: Stable
- metabolised at 2 h, 50 µM [12]: < 4%
- EC50 [13]: 2 nM
- IC50 [14]: 1.35 nM
- Ki [14]: 0.47 nM
- Ki [15]: 0.63 nM
- Ki [16]: 2.5 nM
- metabolised at 6 h, 50 µM [17]: < 4%

- Kd [18]: 0.54 nM
- Ki [19]: 0.53 nM
Compound: H-EYWSLAAPQRF-NH2
